Test results from ChEMBL document CHEMBL4831540, “Discovery of Aficamten (CK-274), a Next-Generation Cardiac Myosin Inhibitor for the Treatment of Hypertrophic Cardiomyopathy” (J Med Chem, 2021).
pIC50: −log10 of the molar value. Converted amounts (≈) assume the structure as drawn.

Legend:
[1] = Half life in Sprague-Dawley rat at 1 mg/kg; format: ADME, organism-based; conditions: in vivo
How it was run: (§1)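 Rat PK with iv and po administration at 1 mg/kg. Clearance and half-life came from the iv arm, and bioavailability from the iv/po comparison.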

[2] = Clearance in Sprague-Dawley rat at 1 mg/kg; format: ADME, organism-based; conditions: in vivo; how it was run: as §1
[3] = Plasma protein binding in rat assessed as unbound fraction; format: ADME, cell-free
[4] = Clearance in Sprague-Dawley rat at 1 mg/kg; conditions: in vivo
[5] = Metabolic stability in rat liver microsomes assessed as intrinsic clearance measured upto 90mins by HPLC/MS/MS analysis; format: ADME, Microsome; conditions: read-out: CLH
[6] = (§2) Inhibition of full-length myosin ATPase activity in bovine cardiac myofibrils; format: subcellular, Bos taurus, Heart
How it was run: (§3)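 Bovine cardiac myofibril ATPase assay run at a calcium level giving 75% of maximal activity.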

[7] = Plasma protein binding in rat plasma assessed as unbound concentration at 5 uM incubated for 6 hrs by HPLC analysis; format: ADME, cell-free
[8] = Metabolic stability in human liver microsomes assessed as intrinsic clearance measured upto 90mins by HPLC/MS/MS analysis; format: ADME, Microsome; conditions: read-out: CLH
[9] = Bioavailability in Sprague-Dawley rat at 1 mg/kg, po or 1 mg/kg, iv; format: ADME, organism-based; conditions: in vivo; how it was run: as §1
[10] = species on record: Bos taurus; assay: as §2; format: subcellular; conditions: Heart, Myofibril; how it was run: as §3
[11] = Solubility of the compound at pH 6.8 by shake flask method; format: physicochemical; conditions: buffer
How it was run: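 Shake-flask solubility at pH 6.8; solid form not characterized.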

[12] = Plasma protein binding in human assessed as unbound fraction; format: ADME, cell-free
[13] = Unbound clearance in Sprague-Dawley rat at 0.5 mg/kg; format: ADME, organism-based; conditions: in vivo
How it was run: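 Rat in vivo clearance at a 0.5 mg/kg dose was divided by the rat plasma free fraction to give unbound clearance.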

Compound	CLint scaled [5]	pIC50 [6]	fraction unbound at 6 h, 5 µM [7]	CLint scaled [8]	further results
CCc1nc(-c2ccc3c(c2)CC[C@H]3NC(=O)c2cn[nH]c2)no1	3.96 L/h/kg	5.96	0.2	< 0.66 L/h/kg	half-life [1]: 1.4 h; clearance [2]: 3.78 L/h/kg; fraction unbound [3]: 0.2; clearance [4]: 3.78 L/h/kg; bioavailability [9]: 10%
CCc1nc(-c2ccc3c(c2)CC[C@H]3NC(=O)c2cc(C)ncn2)no1	1.44 L/h/kg	5.74	0.092	< 0.66 L/h/kg	half-life [1]: 5.9 h; clearance [2]: 1.2 L/h/kg; fraction unbound [3]: 0.046; clearance [4]: 1.2 L/h/kg; bioavailability [9]: 26%
Cc1nc(-c2ccc3c(c2)CCC3NC(=O)c2ccccc2)no1 (racemic)	> 7.44 L/h/kg	5.72	0.043	1.44 L/h/kg	–
CCc1nc(-c2ccc3c(c2)CC[C@H]3NC(=O)c2ccnnc2)no1	–	5.92	0.31	< 0.66 L/h/kg	half-life [1]: 6.6 h; clearance [2]: 2.64 L/h/kg; clearance [4]: 2.64 L/h/kg; bioavailability [9]: 16%
CCc1nc(-c2ccc3c(c2)CCN3C(=O)OCc2ccccc2)no1	–	< 4.41	–	–	IC15 [10]: 1.3 µM
CCc1nc(-c2ccc3c(c2)CC[C@H]3NC(=O)c2ocnc2C)no1	–	6.10	0.1	< 0.66 L/h/kg	half-life [1]: 14.7 h; clearance [2]: 2.4 L/h/kg; fraction unbound [3]: 0.051; clearance [4]: 2.4 L/h/kg; bioavailability [9]: 0%
CCc1nc(-c2ccc3c(c2)CCN3C(=O)c2ccccc2)no1	–	< 4.41	–	–	IC15 [10]: > 39 µM
Cc1nc(-c2ccc3c(c2)CCC3NC(=O)c2nnn(C)n2)no1 (racemic)	< 1.26 L/h/kg	5.29	0.19	< 0.66 L/h/kg	–
Cn1cc(C(=O)N[C@@H]2CCc3cc(-c4noc(C(F)F)n4)ccc32)cn1	< 1.26 L/h/kg	5.62	0.024	< 0.66 L/h/kg	solubility thermodynamic [11]: 37 µM (≈ 13.3 µg/mL); fraction unbound [3]: 0.024; fraction unbound [12]: 0.057
Cc1nc(-c2ccc3c(c2)CCC3NC(=O)c2oncc2C)no1 (racemic)	2.76 L/h/kg	5.60	0.064	< 0.66 L/h/kg	–
CCc1nc(-c2ccc3c(c2)CCN3C(=O)NCc2ccccc2)no1	–	< 4.41	–	–	IC15 [10]: > 39 µM
COCc1nc(-c2ccc3c(c2)CC[C@H]3NC(=O)c2cnn(C)c2)no1	< 1.26 L/h/kg	5.17	0.082	< 0.66 L/h/kg	solubility thermodynamic [11]: 63 µM (≈ 22.3 µg/mL); fraction unbound [3]: 0.082; fraction unbound [12]: 0.12
Cc1cc(C(=O)NC2CCc3cc(-c4noc(C)n4)ccc32)on1 (racemic)	2.88 L/h/kg	5.09	0.072	< 0.66 L/h/kg	–
Cc1nc(-c2ccc3c(c2)CCC3NC(=O)c2cnc(C)n2C)no1 (racemic)	< 1.26 L/h/kg	5.12	0.089	< 0.66 L/h/kg	–
Cn1cc(C(=O)N[C@@H]2CCc3cc(-c4noc(CCO)n4)ccc32)cn1	–	< 4.41	–	–	–
Cn1cc(C(=O)N[C@@H]2CCc3cc(-c4ncon4)ccc32)cn1	–	< 4.41	–	–	–
Cn1cc(C(=O)N[C@@H]2CCc3cc(-c4noc(C5CC5)n4)ccc32)cn1	–	5.57	–	–	solubility thermodynamic [11]: 33 µM (≈ 11.5 µg/mL); fraction unbound [3]: 0.042; fraction unbound [12]: 0.056
CC(C)c1nc(-c2ccc3c(c2)CC[C@H]3NC(=O)c2nnn(C)n2)no1	< 1.26 L/h/kg	5.72	0.17	< 0.66 L/h/kg	half-life [1]: 4.6 h; clearance [2]: 0.96 L/h/kg; fraction unbound [3]: 0.089; clearance [4]: 0.96 L/h/kg; bioavailability [9]: 52%

Compound	CLint scaled [5]	pIC50 [6]	fraction unbound at 6 h, 5 µM [7]	CLint scaled [8]	further results
CCc1nc(-c2ccc3c(c2)CC[C@H]3NC(=O)c2ccnc(C)c2)no1	1.38 L/h/kg	5.92	0.084	< 0.66 L/h/kg	half-life [1]: 3.5 h; clearance [2]: 0.78 L/h/kg; fraction unbound [3]: 0.021; clearance [4]: 0.78 L/h/kg; bioavailability [9]: 32%
CCc1nc(-c2ccc3c(c2)CCN3C(=O)CCc2ccccc2)no1	–	< 4.41	–	–	IC15 [10]: > 39 µM
CCc1nc(-c2ccc3c(c2)CCN3C(=O)CSc2ccccc2)no1	–	< 4.41	–	–	IC15 [10]: > 39 µM
CCc1nc(-c2ccc3c(c2)CCN3C(=O)Nc2ccccc2)no1	–	< 4.41	–	–	IC15 [10]: > 39 µM
CCc1nc(-c2ccc3c(c2)CCN3CCc2ccccc2)no1	–	< 4.41	–	–	IC15 [10]: 3.4 µM
CC(C)c1nc(-c2ccc3c(c2)CC[C@H]3NC(=O)c2cnn(C)c2)no1	–	5.39	–	–	–
Cn1cc(C(=O)N[C@@H]2CCc3cc(-c4noc(C5CCC5)n4)ccc32)cn1	–	5.49	–	–	solubility thermodynamic [11]: 14 µM (≈ 5.09 µg/mL)
CCc1nc(-c2ccc3c(c2)CC[C@H]3NC(=O)c2cnc(C)o2)no1	< 1.26 L/h/kg	5.77	0.18	< 0.66 L/h/kg	half-life [1]: 4.1 h; clearance [2]: 1.26 L/h/kg; fraction unbound [3]: 0.046; clearance [4]: 1.26 L/h/kg; bioavailability [9]: 13%
Cc1cc(C(=O)NC2CCc3cc(-c4noc(C)n4)ccc32)ccn1 (racemic)	< 1.26 L/h/kg	5.15	0.097	< 0.66 L/h/kg	–
CCc1nc(-c2ccc3c(c2)CCN3C(=O)Cc2ccccc2)no1	–	4.72	–	–	IC15 [10]: 3.5 µM
CCc1nc(-c2ccc3c(c2)CCC3NC(=O)c2ccccc2)no1 (racemic)	> 7.44 L/h/kg	6.00	0.023	> 3.72 L/h/kg	–
Cc1nc(-c2ccc3c(c2)CC[C@H]3NC(=O)c2cnn(C)c2)no1	< 1.26 L/h/kg	5.36	0.065	< 0.66 L/h/kg	CL free [13]: 1.94 L/h/kg; solubility thermodynamic [11]: 86 µM (≈ 27.8 µg/mL); fraction unbound [3]: 0.065; fraction unbound [12]: 0.14
Cc1cc(C(=O)N[C@@H]2CCc3cc(-c4noc(C(C)C)n4)ccc32)ccn1	1.38 L/h/kg	5.57	0.053	< 0.66 L/h/kg	half-life [1]: 4.6 h; clearance [2]: 0.84 L/h/kg; clearance [4]: 0.84 L/h/kg; bioavailability [9]: 79%
CCc1nc(-c2ccc3c(c2)CCN3C(=O)COc2ccccc2)no1	–	5.57	–	–	IC15 [10]: 0.9 µM
Cc1nc(-c2ccc3c(c2)CC[C@@H]3NC(=O)c2cnn(C)c2)no1	< 1.26 L/h/kg	< 4.41	0.15	< 0.66 L/h/kg	CL free [13]: 23.7 L/h/kg
COCCc1nc(-c2ccc3c(c2)CC[C@H]3NC(=O)c2cnn(C)c2)no1	–	< 4.41	–	–	–
Cc1cc(C(=O)N[C@@H]2CCc3cc(-c4noc(C5CC5)n4)ccc32)ccn1	< 1.26 L/h/kg	5.72	0.049	< 0.66 L/h/kg	half-life [1]: 13.8 h; clearance [2]: 0.18 L/h/kg; clearance [4]: 0.18 L/h/kg; bioavailability [9]: 70%
